Assay outcomes deposited in PubChem by The Scripps Research Institute Molecular Screening Center.
CHRM4 antagonist = CHRM4 antagonism in calcium assay; inhibition, % at 3 µM; CHO-hM4 cells, ACh EC80, Fluo-8 calcium fluorescence; P08173; actives 0.73% (n = 360,000);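 active = inhibition above its plate's cutoff, the mean inhibition of sample wells plus 3 SD, cut at about 27% in these data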;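 note: 0% = acetylcholine EC80 with DMSO and 100% = DMSO without agonist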
M4 PAM = positive allosteric modulators of human muscarinic M4 receptor. actives 0.4% (n = 360,000). activation, % at 3 µM. CHO-K1 hM4/Gqi5, Fluo-8 calcium fluorescence, ACh EC20; 0% = ACh EC20, 100% = maximal ACh. AID 624126. P08173;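 active = activation above its plate's cutoff, the mean activation of sample wells plus 3 SD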
M5 antag = CHRM5 antagonism in calcium assay; AID 624040; P08912; actives 0.59% (n = 360,000); inhibition, % at 3 µM; CHO-hM5 cells, Fluo-8 calcium fluorescence, ACh EC80;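 active = inhibition above a per-plate cutoff, the mean of that plate's test compounds plus 3 SD, cut at about 27% in these data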;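 note: 0% = acetylcholine EC80 with DMSO and 100% = DMSO without agonist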
Target sequence (P08912 whole entry, looked up): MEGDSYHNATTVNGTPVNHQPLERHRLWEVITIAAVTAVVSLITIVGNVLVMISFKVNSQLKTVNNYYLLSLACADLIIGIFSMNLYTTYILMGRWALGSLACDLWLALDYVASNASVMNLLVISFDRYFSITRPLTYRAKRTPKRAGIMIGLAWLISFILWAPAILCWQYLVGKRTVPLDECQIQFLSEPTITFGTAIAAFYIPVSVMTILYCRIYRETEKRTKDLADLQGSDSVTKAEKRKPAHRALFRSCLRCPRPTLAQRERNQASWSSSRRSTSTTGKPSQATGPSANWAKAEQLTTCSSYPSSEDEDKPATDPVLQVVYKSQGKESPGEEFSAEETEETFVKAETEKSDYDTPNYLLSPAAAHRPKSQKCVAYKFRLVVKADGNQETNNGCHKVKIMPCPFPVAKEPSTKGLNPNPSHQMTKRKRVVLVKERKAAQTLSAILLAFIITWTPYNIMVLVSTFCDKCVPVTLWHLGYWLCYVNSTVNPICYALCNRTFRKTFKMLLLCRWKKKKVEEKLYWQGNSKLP
M4 ag = agonists of human muscarinic M4 receptor (CHRM4); P08173; CHO-K1 hM4/Gqi5, Fluo-8 calcium fluorescence; vehicle 0%, full acetylcholine response 100%; activation, % at 3 µM; actives 0.14% (n = 360,000); AID 624127;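 active = activation above the run mean over all test wells plus 3 SD, cut at about 32% in these data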;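 note: peak over basal fluorescence ratio per well then scaled between controls; 0% = DMSO wells and 100% = acetylcholine at EC100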
M5 PAM = CHRM5 positive allosteric modulation. P08912. CHO-K1 hM5, Fluo-8 calcium, ACh EC20 PAM; 0% = ACh EC20, 100% = ACh EC100. activation, % at 3 µM. actives 0.3% (n = 360,000). AID 624038;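 active = activation above the run cutoff, the mean activation of all test compounds plus 3 SD, cut at about 18% in these data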
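System – CHO-K1 hM5 cells · Compound – 3 µM, single dose · Incubation – compound preincubation 140 s before EC20 acetylcholine addition · Technique – Fluo-8 calcium fluorescence · Measure – Max/basal fluorescence ratio as % of EC20–EC100 ACh window · Benchmarks – low control EC20 acetylcholine (0%), high control EC100 acetylcholine (100%) · Replication – singlicate, one well per test compound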
CHRM5 agonist = agonists of human muscarinic M5 receptor (CHRM5); CHO-K1 hM5 cells, Fluo-8 calcium fluorescence; 0% DMSO wells, 100% maximal acetylcholine response; AID 624037; activation, % at 3 µM; actives 0.19% (n = 360,000);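 active = activation above the run's mean over test compounds plus 3 SD, cut at about 23% in these data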;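 note: signal is peak over basal fluorescence ratio across the kinetic read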
The depositor's hits bear a star. A selection: hits, their analogues and other compounds. The true share with any hit is near 1.8%.

SMILES | CHRM4 antagonist | M4 PAM | M5 antag | M4 ag | M5 PAM | CHRM5 agonist
Cc1ccsc1C(=O)N1CCN(c2ncc(C(F)(F)F)cc2Cl)CC1 | -3.5 | -2.4 | -4.5 | 8.0 | -4.6 | 3.2
C#Cc1ccc([C@H]2C=C(C(=O)NCc3nc4ccccc4[nH]3)O[C@@H](OCC)[C@@H]2CCCO)cc1 | 9.6 | -9.6 | 11.3 | -1.2 | -16.9 | -10.4
CCOc1cc(CNCc2ccccc2)ccc1OCc1ccc(Cl)cc1 | 28.0* | -14.6 | 25.6 | 33.8* | -13.3 | 12.1
CN1/C(=C\C(=O)COC(=O)c2ccco2)C(C)(C)c2ccccc21 | -2.1 | -7.5 | 8.6 | 4.3 | -0.1 | -1.2
CCCC(=O)Nc1cc(Cl)ccc1C | -9.4 | 3.0 | -4.2 | 0.2 | 5.5 | 0.2
O=C(CCc1nc2ccccc2c(=O)[nH]1)N1CCN(C/C=C/c2ccccc2)CC1 | 4.2 | -22.9 | 28.0* | 13.7 | -16.2 | -0.7
Cc1ccc(Cl)cc1NC(=O)CCC(=O)Nc1cc(Cl)ccc1C | -3.2 | 8.0 | -3.7 | 1.3 | 24.0* | -3.8
COc1ccc(Nc2ncc(C(=O)N3CCN(Cc4ccccc4)CC3)c3ccccc23)cc1 | 27.7* | -28.4 | 20.5 | 22.8 | -19.2 | 3.5
N#Cc1ccc(OCC(=O)OCC(=O)N2CCc3ccccc32)cc1 | -4.0 | 9.5 | -5.1 | 0.7 | 3.7 | -1.9
Cc1ccc(/C=N/N2CCN(Cc3cccc4ccccc34)CC2)o1 | 29.5* | 2.1 | -12.2 | -3.0 | 4.9 | -3.2
CCC(CC)c1nnc(NC(=O)CCc2ccccc2)s1 | -3.8 | 15.1* | 8.3 | -0.1 | -0.9 | 3.3
Cc1nc(SCc2nc3c(F)cccc3[nH]2)c2oc3ccccc3c2n1 | -1.1 | 4.7 | 4.0 | 0.6 | 2.9 | -0.4
Cc1cccnc1C(NC(=O)C1CCN(CCOc2ccc(F)cc2)CC1)c1ccc(F)cc1 (centres undefined) | -8.6 | -2.4 | -10.2 | 4.2 | -1.8 | -2.0
Cc1cc(C)n(-c2ccc([N+](=O)[O-])cc2)n1 | -25.1 | 1.0 | -10.5 | 0.1 | 1.8 | -8.4
CC(C)(C)OC(=O)CC[C@@H](C(=O)NCCCCCCCCCCC(=O)N1CCN(C(=O)OC(C)(C)C)CC1)n1cc(CCCCCNC(=O)OC(C)(C)C)nn1 | -10.6 | 13.6 | -12.8 | 3.5 | 8.0 | 6.2
Cn1nc(C(F)(F)F)c(/C=N/OC(=O)c2ccccc2Cl)c1SCc1ccccc1Cl | 66.6* | -33.1 | -3.7 | -0.8 | -16.4 | -7.3
O=C(NC1CCCCC1)c1cc(S(=O)(=O)N2CCCCC2)ccc1N1CCOCC1 | -4.3 | 8.2 | 1.0 | 1.6 | -1.1 | 3.2
CC1CCC2(CC1)NC(=O)N(CC(=O)NCc1ccc3c(c1)OCO3)C2=O (centres undefined) | -4.0 | -4.9 | 31.0* | 0.5 | -13.6 | -9.0
Nc1ccc2c(c1)nc(Cc1ccccc1)n2CCO | -6.6 | 5.8 | -7.4 | 2.0 | -3.6 | -0.2
Cc1ccccc1C(=O)NC(NC(=S)Nc1ccc(S(N)(=O)=O)cc1)C(Cl)(Cl)Cl (centres undefined) | 3.6 | 24.0* | 11.3 | 2.1 | 1.6 | -0.4
CC1CC(C)CN(C(=O)c2cccc(N3C(=O)c4ccccc4C3=O)c2)C1 (centres undefined) | -4.0 | 2.7 | 8.5 | 1.7 | -7.8 | -2.8
CC1(C(=O)NS(=O)(=O)c2cccc(C#N)c2)CCN1C(=O)C/C=C/c1ccccc1 (centres undefined) | -16.6 | 2.8 | 0.5 | 1.4 | -6.3 | 0.3
CCN(CC)S(=O)(=O)c1ccc(C(=O)Nc2c3c(nn2C(C)(C)C)CS(=O)(=O)C3)cc1 | 26.7* | 9.9 | -0.9 | 2.0 | 2.1 | -1.9
COc1ccccc1NC(=O)C1CCCN(c2nc(C)cc(C)n2)C1 (centres undefined) | -3.5 | 17.2* | 7.7 | -0.6 | -7.0 | -4.4
O=C(c1ccc(S(=O)(=O)N2CCCCCC2)cc1)N1CCN(c2ccccc2)CC1 | -6.9 | 0.1 | 28.4* | -0.1 | -3.6 | -3.0
SMILES | CHRM4 antagonist | M4 PAM | M5 antag | M4 ag | M5 PAM | CHRM5 agonist
C#Cc1ccc([C@H]2C=C(C(=O)NCc3ccccc3)O[C@@H](OCC)[C@@H]2CCCO)cc1 | -5.4 | -6.4 | 34.3* | 1.8 | -39.9 | -10.9
FC(F)(F)c1cc(-c2ccccc2)nc(N2CCCCCC2)n1 | -1.6 | 13.5 | -0.1 | 0.7 | -0.1 | -0.6
CC(=O)/C(C(=N)N1CCN(Cc2ccccc2)CC1)=C(\C)O | -0.5 | 5.7 | -5.6 | 0.3 | -0.1 | -2.3
C[C@@H]1CN([C@H](C)CO)C(=O)CCCn2nncc2CO[C@H]1CN(C)S(C)(=O)=O | 100.6* | -15.9 | -9.4 | -2.6 | 7.9 | 0.2
CCN(C1CCCCC1)S(=O)(=O)c1ccc(S(=O)(=O)NCc2ccncc2)cc1 | 23.7 | -12.9 | 29.1* | 24.6 | -25.8 | 11.3
Cc1ccc2nc(C3CCCCC3)[nH]c2c1 | -5.0 | 2.3 | 2.2 | -1.1 | 7.9 | -4.7
CC(C)(C)c1cc(-c2nc(N)nc(N)n2)c(O)c(C(C)(C)C)c1 | -1.0 | 10.4 | -13.1 | -0.3 | 24.2* | 4.7
O=c1cc(-c2ccc(O)cc2)oc2ccccc12 | -6.2 | -2.2 | 5.3 | 1.5 | -7.0 | 2.8
Cc1ccc(C)c(OCCC(=O)OCC(=O)NCc2ccccc2)c1 | -1.2 | -1.0 | 1.5 | 1.1 | 0.7 | -1.2
CSCCC(NC(=O)c1ccccc1)C(=O)OCC(=O)NCc1ccco1 (centres undefined) | 6.4 | 0.5 | 7.6 | 0.4 | -4.8 | 4.6
CCOC(=O)C1=C(C)N=c2sc(=Cc3ccc(OCC(=O)O)cc3)c(=O)n2C1c1ccc(SC)cc1 (centres undefined) | -7.8 | 5.7 | -3.8 | 0.7 | 0.0 | 1.3
O=C1CC(NN2CCCCC2)C(=O)N1c1ccccc1 (centres undefined) | -10.7 | 1.7 | 8.6 | 1.2 | 1.3 | 5.0
CSCCC(=O)NC1CCCN(CCc2ccccc2)C1 (centres undefined) | 7.5 | -6.3 | -5.6 | 0.4 | -5.2 | -19.8
COc1cc(/C=C2/SC(=S)N(CC3CCCO3)C2=O)ccc1O (centres undefined) | 17.9 | -24.8 | 18.0 | 32.7* | -8.2 | 22.7
CN1CCN(C(=O)C2=C[C@@H](c3coc4ccccc4c3=O)C[C@@H](OCCCCO)O2)CC1 | 2.9 | 23.9* | -3.2 | 1.9 | -9.0 | -0.6
COc1ccccc1N1CCN(C(=O)c2ccc(CS(=O)(=O)c3ccccc3OC)o2)CC1 | 3.0 | -10.1 | 6.6 | 13.9 | -16.0 | 33.5*
O=C(Cc1ccccc1)N/N=C/c1ccc2cccc(O)c2n1 | -21.1 | 3.4 | 10.2 | 1.7 | -2.5 | 2.3
CC1=C(C)CS(=O)N(S(=O)(=O)c2ccccc2)C1 (centres undefined) | 17.9 | -7.3 | 10.8 | 6.7 | -0.7 | 17.8
Cc1cc(C)cc(C(=O)OCC(=O)NC(=O)NC2CCCC2)c1 | -4.4 | 10.2 | 17.6 | 0.4 | 2.5 | -3.6
